# Results gathered from unrelated publications.
# Sample: Caco-2
Structure (SMILES),conditions,efflux ratio
N#Cc1ccc(C[C@H](Nc2nnc(-c3ccc(F)cc3)s2)C(=O)N2CCc3ccccc32)cc1,"100 µM, 2 h",> 20
C[C@H]1O[C@@H](O[C@H]2[C@@H](O)C[C@H](O[C@H]3[C@@H](O)C[C@H](O[C@H]4CC[C@@]5(C)[C@H](CC[C@@H]6[C@@H]5C[C@@H](O)[C@]5(C)[C@@H](C7=CC(=O)OC7)CC[C@]65O)C4)O[C@@H]3C)O[C@@H]2C)C[C@H](O)[C@@H]1O,"10 µM, 2 h",28.3
O=c1c(O[C@@H]2O[C@H](CO)[C@H](O)[C@H](O)[C@H]2O)c(-c2ccc(O)c(O)c2)oc2cc(O)cc(O)c12,200 µg/mL,1.56
COCC(=O)N1CCC[C@H](C(=O)NCc2nc(-c3ccccc3)cs2)C1,,1
Cc1ccc(N(c2ccc(NC(=O)CN(C)c3ccccc3N3CCCC3=O)cc2)C(C)C)cc1,,2.3
CCOCC(=O)N1CCC[C@H](C(=O)NCc2nc(-c3ccc(C#N)nc3)cs2)C1,,4.3
O=c1cc(-c2ccc(O)cc2)oc2c([C@@H]3O[C@H](CO)[C@@H](O)[C@H](O)[C@H]3O)c(O)cc(O)c12,200 µg/mL,1.28
CO/N=C(\C(=O)N[C@@H]1C(=O)N2C(C(=O)O)=C(CSC(=O)c3ccco3)CS[C@H]12)c1csc(N)n1,"200 µg/mL, 2 h, pH 7.4",1.96
COc1cc(NC(=O)Cn2cc(Cl)c3cc(F)c(-c4cnn(C)c4)cc32)cc(OC)c1OC,,18.2
CC(C)(N)COCC(=O)N1CCC[C@H](C(=O)NCc2nc(-c3ccc(C(F)(F)F)cc3)cs2)C1,,240
CC(C)c1nc(N(C)S(C)(=O)=O)nc(-c2ccc(F)cc2)c1/C=C/[C@@H](O)C[C@@H](O)CC(=O)O,"5 µM, 2 h",142
NCCOCC(=O)N1CCC[C@H](C(=O)NCc2nc(-c3ccc(C(F)(F)F)cc3)cs2)C1,,120
N#Cc1ccc(C[C@H](Nc2ncc(-c3ccc(F)cc3)o2)C(=O)N2CCc3ccccc32)cc1,"100 µM, 2 h",19
